Reference: ChEMBL document CHEMBL1921707 (J Med Chem, 2011)

Tests used:
Assay type in all cases: cell-based
Histamine H3 receptor = Histamine H3 receptor (Homo sapiens, UniProt Q9Y5N1); assay: Displacement of [3H]histamine from human H3 receptor expressed in HEK293 cells after 1 to 1.5 hrs by scintillation counting
Histamine H4 receptor [1] = target: Histamine H4 receptor (Homo sapiens, UniProt Q9H3N8); assay: Displacement of [3H]histamine from human H4 receptor expressed in HEK293 cells after 1 to 1.5 hrs by scintillation counting
Histamine H4 receptor [2] = target: Histamine H4 receptor (Homo sapiens, UniProt Q9H3N8, V102A); assay: Displacement of [3H]histamine from human H4 receptor V3.40A mutant expressed in HEK293 cells after 1 to 1.5 hrs by scintillation counting
Histamine H4 receptor [3] = target: Histamine H4 receptor (Homo sapiens, UniProt Q9H3N8, N147Y); assay: Displacement of [3H]histamine from human H4 receptor N4.57Y mutant expressed in HEK293 cells after 1 to 1.5 hrs by scintillation counting
Histamine H4 receptor [4] = target: Histamine H4 receptor (Homo sapiens, UniProt Q9H3N8, T178A); assay: Displacement of [3H]histamine from human H4 receptor T5.42A mutant expressed in HEK293 cells after 1 to 1.5 hrs by scintillation counting
Histamine H4 receptor [5] = target: Histamine H4 receptor (Homo sapiens, UniProt Q9H3N8, E182Q); assay: Displacement of [3H]JNJ7777120 from human H4 receptor E5.46Q mutant expressed in HEK293 cells after 1 to 1.5 hrs by scintillation counting
Summary of the method: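 HEK293T cells transiently transfected (PEI method) with human H4R E5.46Q cDNA, membranes harvested 2 days later. Crude membranes in 50 mM Tris-HCl pH 7.4 with ~10 nM [3H]JNJ-7777120 and compound at 1 pM to 0.1 mM, room temperature, shaking. Separation by filtration on PEI-presoaked GF/C, ice-cold Tris washes. pKi as mean ± SEM of at least three experiments run in triplicate.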

Histamine H4 receptor [6] = target: Histamine H4 receptor (Homo sapiens, UniProt Q9H3N8, T323M); assay: Displacement of [3H]histamine from human H4 receptor T6.55M mutant expressed in HEK293 cells after 1 to 1.5 hrs by scintillation counting
Histamine H4 receptor [7] = target: Histamine H4 receptor (Homo sapiens, UniProt Q9H3N8, Q347L); assay: Displacement of [3H]histamine from human H4 receptor Q7.42L mutant expressed in HEK293 cells after 1 to 1.5 hrs by scintillation counting
Chain of Histamine H4 receptor (Homo sapiens, UniProt Q9H3N8, Q347L) (Q9H3N8 whole entry Q347L): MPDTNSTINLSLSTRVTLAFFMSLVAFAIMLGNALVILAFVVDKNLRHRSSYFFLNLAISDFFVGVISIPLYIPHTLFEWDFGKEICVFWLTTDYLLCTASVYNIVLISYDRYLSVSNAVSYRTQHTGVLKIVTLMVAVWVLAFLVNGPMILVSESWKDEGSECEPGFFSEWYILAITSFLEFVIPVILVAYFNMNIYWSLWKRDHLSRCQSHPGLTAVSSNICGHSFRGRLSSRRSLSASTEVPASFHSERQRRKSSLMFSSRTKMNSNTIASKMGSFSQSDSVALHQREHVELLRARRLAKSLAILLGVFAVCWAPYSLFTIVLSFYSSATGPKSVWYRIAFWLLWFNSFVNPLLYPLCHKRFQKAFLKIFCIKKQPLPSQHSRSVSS

Chain of Histamine H3 receptor (Q9Y5N1 whole entry): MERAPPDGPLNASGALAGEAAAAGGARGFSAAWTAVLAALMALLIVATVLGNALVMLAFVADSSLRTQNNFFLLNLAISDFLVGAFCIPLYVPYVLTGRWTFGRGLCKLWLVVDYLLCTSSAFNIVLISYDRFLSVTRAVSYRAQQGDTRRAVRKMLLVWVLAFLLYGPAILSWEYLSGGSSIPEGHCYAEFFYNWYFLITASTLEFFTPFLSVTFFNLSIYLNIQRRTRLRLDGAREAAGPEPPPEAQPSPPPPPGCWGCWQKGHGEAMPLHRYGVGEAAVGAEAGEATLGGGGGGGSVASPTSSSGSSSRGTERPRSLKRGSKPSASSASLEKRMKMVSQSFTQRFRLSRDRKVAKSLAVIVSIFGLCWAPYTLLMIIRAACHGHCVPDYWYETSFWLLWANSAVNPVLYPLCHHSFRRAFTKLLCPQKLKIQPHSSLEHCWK
Chain of Histamine H4 receptor (Homo sapiens, UniProt Q9H3N8) (Q9H3N8 whole entry): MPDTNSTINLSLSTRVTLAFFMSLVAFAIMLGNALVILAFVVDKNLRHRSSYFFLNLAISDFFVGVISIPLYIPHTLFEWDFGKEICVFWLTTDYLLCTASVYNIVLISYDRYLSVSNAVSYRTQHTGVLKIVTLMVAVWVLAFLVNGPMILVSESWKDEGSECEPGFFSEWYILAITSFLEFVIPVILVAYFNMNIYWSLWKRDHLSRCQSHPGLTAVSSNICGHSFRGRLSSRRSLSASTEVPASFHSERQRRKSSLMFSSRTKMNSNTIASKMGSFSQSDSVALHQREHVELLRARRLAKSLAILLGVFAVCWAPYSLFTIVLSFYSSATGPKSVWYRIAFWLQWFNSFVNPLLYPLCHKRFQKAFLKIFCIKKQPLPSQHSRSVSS
Chain of Histamine H4 receptor (Homo sapiens, UniProt Q9H3N8, N147Y) (Q9H3N8 whole entry N147Y): as the sequence (Q9H3N8 whole entry Q347L) above, with N147Y, L347Q counted along it
Chain of Histamine H4 receptor (Homo sapiens, UniProt Q9H3N8, E182Q) (Q9H3N8 whole entry E182Q): as the sequence (Q9H3N8 whole entry Q347L) above, with E182Q, L347Q counted along it
Chain of Histamine H4 receptor (Homo sapiens, UniProt Q9H3N8, T178A) (Q9H3N8 whole entry T178A): as the sequence (Q9H3N8 whole entry Q347L) above, with T178A, L347Q counted along it
Chain of Histamine H4 receptor (Homo sapiens, UniProt Q9H3N8, V102A) (Q9H3N8 whole entry V102A): as the sequence (Q9H3N8 whole entry Q347L) above, with V102A, L347Q counted along it
Chain of Histamine H4 receptor (Homo sapiens, UniProt Q9H3N8, T323M) (Q9H3N8 whole entry T323M): as the sequence (Q9H3N8 whole entry Q347L) above, with T323M, L347Q counted along it

SMILES | Ki (Histamine H3 receptor) [nM] | Ki (Histamine H4 receptor [1]) [nM] | further results
c1ccc(CN/C(=N/C2CCCC2)SCCCc2c[nH]cn2)cc1 | 42.7 | 42.7 | 
c1ccc(CN/C(=N/C2CCCCC2)SCCCc2c[nH]cn2)cc1 | 9.77 | 75.9 | 
CCCCN/C(=N/C1CCCC1)SCCCc1c[nH]cn1 | 46.8 | 16.2 | 
Clc1ccc(C/N=C(/NC2CCCCC2)SCCCc2c[nH]cn2)cc1Cl | 1.02 | 148 | 
CCCCN/C(=N/Cc1ccc(Cl)cc1)SCCCc1c[nH]cn1 | 4.9 | 89.1 | 
Clc1ccc(C/N=C(/NCc2ccccc2)SCCCc2c[nH]cn2)cc1 | 17 | 229 | 
Clc1ccc(C/N=C(/NCc2ccccc2)SCCCc2c[nH]cn2)cc1Cl | 32.4 | 380 | 
c1nc(CCCS/C(=N\C2CCCC2)NC2CCCCC2)c[nH]1 | 18.6 | 31.6 | 
CC(C)(C)N/C(=N/C1CCCC1)SCCCc1c[nH]cn1 | 67.6 | 29.5 | 
CCCCN/C(=N/Cc1ccc(Cl)c(Cl)c1)SCCCc1c[nH]cn1 | 4.68 | 89.1 | 
N#Cc1ccc(C/N=C(/NC2CCCCC2)SCCCc2c[nH]cn2)cc1 | 1.62 | 126 | 
O=[N+]([O-])c1ccc(C/N=C(/NC2CCCCC2)SCCCc2c[nH]cn2)cc1 | 1.15 | 135 | 
Clc1ccc(CN=C(NC2CCCCC2)SCCCc2cnc[nH]2)cc1 | 1.05 | 47.9 | Ki (Histamine H4 receptor [2]): 63.1 nM; Ki (Histamine H4 receptor [3]): 316 nM; Ki (Histamine H4 receptor [4]): 12.6 nM; Ki (Histamine H4 receptor [5]): 158 nM; Ki (Histamine H4 receptor [6]): 12.6 nM; Ki (Histamine H4 receptor [7]): 12.6 nM
NC(=NCc1ccc(Cl)cc1)SCCCc1cnc[nH]1 [CLOBENPROPIT] |  |  | Ki (Histamine H4 receptor [2]): 10 nM; Ki (Histamine H4 receptor [3]): 15.8 nM; Ki (Histamine H4 receptor [4]): 2.51 nM; Ki (Histamine H4 receptor [5]): 50.1 nM; Ki (Histamine H4 receptor [6]): 1.58 nM; Ki (Histamine H4 receptor [7]): 1 nM
